The nature of this data set: Toxicity liver stage against HepG2, at 10uM. It is filed as cell-based. More on the design: test concentration 10 uM, cell line HepG2-A16-CD81EGFP. To be noted: human, HepG2-A16-CD81EGFP cells; read-out: INHIBITION
Put shortly:
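Uninfected HepG2-A16-CD81EGFP cells, 3 × 10^3 per well, 1536-well, plated on prespotted compound at 10 μM final, parasite-free screening media added to match infected plates; puromycin 10 μM positive, DMSO 0.5% negative; run in parallel with 48 h PbLuc assay at 37 °C, 5% CO2; viability by CellTiter-Glo luminescence, normalized to controls.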
Regarding `CC(C)=CCN1CCN(Cc2cccc(C)n2)CC1CCO` (configuration not stated), the cytotoxicity at 10 µM turned out to be 1.99%.
Then `COc1ccnc(NC(=O)CSCc2cccnc2)c1`, with -47.2%; and `Cc1c(C(=O)O)nnn1-c1cccc2cccnc12`, with 5.31%; and `Cn1cccc1CCC(=O)N1CCC2(CC1)c1ccccc1CC2O` (configuration not stated), with -8.57%.
In the case of `Cc1cc(C)c2nc(CNCCNS(C)(=O)=O)cc(O)c2c1`, the cytotoxicity at 10 µM was 0.145%.
`CNCc1cn(C2CCN(CCC(C)c3ccccc3)CC2)nn1` (configuration not stated): the cytotoxicity at 10 µM was determined as 3.44%.
Under `CN(Cc1ccc(F)c(F)c1)Cc1cc2c(cc1Br)OCCO2` stands -140%.
Under `COc1cc(NCc2c(C)noc2C)c(C(=O)N(C)C)cc1OC` stands 6.85%; under `Cc1csc(CN2CC[C@H]3C[C@H](c4nnc(C)[nH]4)O[C@@H]3C2)n1`, -19.6%; under `Cc1ccc(N2C[C@H](C)[C@]3(CCN(c4cccnc4)C3=O)C2)nn1`, -1.22%.
Under `CN1CC(=O)N(c2ccsc2)CC12CCN(S(=O)(=O)c1ccccc1)C2` (configuration not stated) stands 1.5%; under `COCC(C)NC(=O)c1cncc(Br)c1` (configuration not stated), 3.73%; under `CNc1cc(C(=O)NCCC2=CSC3=NCCCN23)ccn1`, 8.71%.
Consider `CC(NC1CCN(CCc2ccncc2)CC1)c1cnn(C(C)C)c1` (configuration not stated), for which the cytotoxicity at 10 µM was -4.97%.
Then `O=C(CN1CCCC(c2ccn[nH]2)C1)Nc1nc2c(s1)CCC2` (configuration not stated), with -42.4%; and `Cc1cc(C(=O)Nc2ccc(OC3CCOCC3)c(C)c2)[nH]n1`, with -8.03%.
Under `Cc1cnc(CN2CCN(C(C)c3nc(C(C)C)no3)CC2)cn1` (configuration not stated) stands 9.74%; under `c1cnc(N2CCC(OCCN3CCCCC3)C2)nc1` (configuration not stated), -47.3%.
As to `Cc1ccc2cccc(Oc3nc(C)c(C(=O)O)s3)c2n1`, the cytotoxicity at 10 µM came out at 6.39%.
In the case of `O=C1CCC(=O)c2oc3ccc(Br)cc3c2N1`, the cytotoxicity at 10 µM is 2.44%.
Under `CCCc1nnc(NCCc2noc(C3CCCC3)n2)o1` stands 20.2%; under `COC(=O)c1ccc(N(C)C2CCC2)nn1`, 19.8%.
Under `CN1CCN(c2cc(CNC(=O)c3cccnc3O)ccn2)CC1` stands -5.42%.
Then `O=C(c1cc2cc(F)ccc2[nH]1)N1CCC(Nc2ccc(F)cc2)CC1`, with -7.36%; and `Cc1nn(C)cc1CN1CCc2nc(-c3cccnc3)nc(O)c2C1`, with 22.5%.
With `CCc1ccc(C(=O)N2CCN(CCO)CC2)o1`, the cytotoxicity at 10 µM is -5.22%.
Under `O=C(NCc1n[nH]c2c1CCCCC2)c1cnn2c1CCCC2` stands 13.6%; under `O=C(Cn1cnc2cc3c(cc21)OCCCO3)NC1CCCCC1`, 5.68%.
For the compound `O=C(O)c1cccnc1N1CCN(Cc2ccc(F)cc2)C(CCO)C1` (configuration not stated), the cytotoxicity at 10 µM worked out at 12.3%.
Then `Cc1ncsc1CN1C[C@H](C(=O)NC2CCCC2)[C@@H]2CCO[C@@H]2C1`, with 8.04%; and `CC(=O)NCCC(Cc1ccccc1)c1ccco1` (configuration not stated), with -1.24%.
Then `Cc1ccccc1N1CCN(CCS(=O)(=O)c2ccc(Br)cc2)CC1`, with 18.7%; and `O=C(Cc1cccnc1)NC1COc2ccccc2C1=O` (configuration not stated), with -3.77%.
For `Cn1c(CN2CCCC2)nnc1C1CCCN(C(=O)CN2CCCC2)C1` (configuration not stated), the cytotoxicity at 10 µM is -1.9%.
Under `O=C(c1ncc[nH]1)N1CCC(n2cc(-c3ccccn3)nn2)CC1` stands 4.95%.
Then `c1nc2n(c1CN1CCCC1)CCN(C1CCOCC1)CC2`, with -71.1%; and `Cc1cnn(CC2CCCN2CCCc2nc3ccccc3o2)c1` (configuration not stated), with -6.19%; and `COC(=O)C(NC(=O)C(C)C)c1cc(F)ccc1F` (configuration not stated), with -4.53%.
Then `CN1CCOC(CN(C(=O)CCCn2cccn2)c2nccs2)C1` (configuration not stated), with -22.7%.
As for `Cc1cc(C2CCCN(Cc3nnc(Cc4ccccc4)o3)C2)n[nH]1` (configuration not stated), the cytotoxicity at 10 µM was -5.78%.
Then `CC(CNC(=O)Nc1cn[nH]c1)N1CCCC1` (configuration not stated), with -7.32%; and `CC(C)COCCC(=O)Nc1c(-c2ccc(F)cc2)ncn1C`, with -1.18%.
Under `CCN1CCC2(CN(C(C)=O)CC23CCN(CC2CC2)CC3)C1=O` (configuration not stated) stands 3.94%.
Under `CCc1nc(N2CCC3(CC2)[C@H](O)C[C@@H]3O)ncc1C` stands 6.02%; under `CN(C)c1cc(CNC(=O)Nc2ccc(C#N)cc2)ccn1`, -5.66%.
For `CCOc1cc(C)ccc1NC(=O)N(C)Cc1cnn(C)c1`, the cytotoxicity at 10 µM was -7.15%.
Then `CC(NC(=O)c1cccc(CN2CCN(C)CC2)c1)c1nccs1` (configuration not stated), with -4.28%.
For the compound `CCc1nccn1C1CCCN(C(=O)c2ccc(C(=O)NC)nc2)C1` (configuration not stated), the cytotoxicity at 10 µM was -6.33%.
In the case of `CCc1cnc(N)nc1NCCCN1CCCCC1CO` (configuration not stated), the cytotoxicity at 10 µM was -0.0414%.
Then `Cc1nc(CN2CCN(C(=O)CC(C)(C)c3ccccc3)CC2)no1`, with -1.96%.
Under `CC(C)CC(=O)N1CC[C@H]2N(C)CC[C@@]2(C(=O)Nc2ccccc2)CC1` stands -4.71%.
For `CC(C)(C)n1ncc2c(=O)n(CC(=O)NCCc3ccccc3)cnc21`, the cytotoxicity at 10 µM is -11.3%.
Under `O=C(NC[C@H]1OC[C@@H](NCc2ccccn2)[C@@H]1O)N1CCOCC1` stands 0.15%.
Then `CC(=O)N1CCC2(CC1)CC(N1CCOCC1)c1ccc(C)cc12` (configuration not stated), with -137%; and `F[C@@H]1CN(Cc2cccnc2)C[C@@H]1OCc1nc2ccccc2[nH]1`, with 5.22%.
Under `Cn1cccc1C(=O)N1C[C@@H]2COC[C@]2(CNS(C)(=O)=O)C1` stands 4.38%.
As to `Cc1ccc(C)n1-c1c(C(=O)NCC(C)Cn2cccn2)cnn1C` (configuration not stated), the cytotoxicity at 10 µM stood at 13.8%.
Then `CCC(=O)NCC1(O)CCC(C(C)(C)C)CC1` (configuration not stated), with 5.81%; and `Cc1ccc(C(=O)N2C[C@@H]3CN(S(C)(=O)=O)CCO[C@@H]3C2)s1`, with -4.75%; and `CCn1ccnc1CN(C)CC1CCCN1c1cccnn1` (configuration not stated), with -0.0722%.
Under `CC(C)(C)c1noc(CCCC(=O)NCC2CCS(=O)(=O)C2)n1` (configuration not stated) stands -15.4%; under `CCN1CCCc2cc(CN3CCc4nc(C)[nH]c(=O)c4C3)ccc21`, 0.13%.
Then `CCc1nc(CC(=O)N2CCCC2Cn2cccn2)cs1` (configuration not stated), with -2.6%.
Take `CC(C)C(=O)N1CCc2c(CN(C)Cc3ccco3)cncc2C1`: the cytotoxicity at 10 µM is -5.69%.
Then `CN(Cc1cnn(C)c1)C(=O)NC1CCN(Cc2ccccn2)CC1`, with -2.35%; and `Cc1ccc(N2CCN(Cc3ccccc3)C3(CCNCC3)C2=O)cn1`, with 12.1%.
Under `O=C(c1sccc1C1CC1)N1CCCN(Cc2cscn2)CC1` stands -14.7%.
Under `Cc1ccc(-c2ccc(C3CNCCO3)nc2)cc1` (configuration not stated) stands -5.3%; under `CN(Cc1nnnn1C1CC1)CC1COc2ccccc2O1` (configuration not stated), -5.79%.
With `CSCc1cccc(S(=O)(=O)N2CCCCCC2)c1`, the cytotoxicity at 10 µM is 6.91%.
Regarding `CC(C)c1nc(CS(=O)(=O)Cc2noc(C3CC3)n2)cs1`, the cytotoxicity at 10 µM turned out to be 6.16%.
Under `CSC(C)C(=O)N1CCN(CC(C)(C)O)CC1` (configuration not stated) stands -10.2%.

(Values after ChEMBL document CHEMBL4513216, “Probing the Open Global Health Chemical Diversity Library for Multistage-Active Starting Points for Next-Generation Antimalarials” (ACS Infect Dis, 2020).)
